Test results as given in publication PMC6545551 (ACS Omega, 2019).
Where two headings read alike, the source gives them in different places.

How the values were obtained:
[1] = molecular target: T1, ovine COX-1 (Ovis aries, UniProt P05979); test: Inhibition of purified ovine COX-1; assay type: biochemical
T1 sequence (P05979 25-600): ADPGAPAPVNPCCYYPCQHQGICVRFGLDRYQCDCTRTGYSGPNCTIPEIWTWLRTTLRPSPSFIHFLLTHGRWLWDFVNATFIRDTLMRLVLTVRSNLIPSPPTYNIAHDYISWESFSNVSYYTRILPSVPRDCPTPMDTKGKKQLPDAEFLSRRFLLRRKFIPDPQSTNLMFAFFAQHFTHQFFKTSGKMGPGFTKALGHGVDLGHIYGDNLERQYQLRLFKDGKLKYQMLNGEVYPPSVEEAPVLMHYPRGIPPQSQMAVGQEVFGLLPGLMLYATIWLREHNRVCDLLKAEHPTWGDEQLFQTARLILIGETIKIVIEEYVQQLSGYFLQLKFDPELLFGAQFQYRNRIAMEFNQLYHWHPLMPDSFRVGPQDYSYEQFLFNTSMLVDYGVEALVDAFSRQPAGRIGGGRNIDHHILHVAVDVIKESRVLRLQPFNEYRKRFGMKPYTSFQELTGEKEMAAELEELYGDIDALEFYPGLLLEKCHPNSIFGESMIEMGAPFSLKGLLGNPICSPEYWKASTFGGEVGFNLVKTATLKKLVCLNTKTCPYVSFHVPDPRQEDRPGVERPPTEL

[2] = molecular target: COX-1 in OVCAR3 cells (Homo sapiens, UniProt P23219); test: Inhibition of COX-1 in intact OVCAR3 cells; assay type: cell-based
[3] = molecular target: T2, COX-2 in 1483 HNSCC cells (Homo sapiens, UniProt P35354); test: Inhibition of COX-2 in intact 1483 HNSCC cells; assay type: cell-based
T2 sequence (P35354 18-604): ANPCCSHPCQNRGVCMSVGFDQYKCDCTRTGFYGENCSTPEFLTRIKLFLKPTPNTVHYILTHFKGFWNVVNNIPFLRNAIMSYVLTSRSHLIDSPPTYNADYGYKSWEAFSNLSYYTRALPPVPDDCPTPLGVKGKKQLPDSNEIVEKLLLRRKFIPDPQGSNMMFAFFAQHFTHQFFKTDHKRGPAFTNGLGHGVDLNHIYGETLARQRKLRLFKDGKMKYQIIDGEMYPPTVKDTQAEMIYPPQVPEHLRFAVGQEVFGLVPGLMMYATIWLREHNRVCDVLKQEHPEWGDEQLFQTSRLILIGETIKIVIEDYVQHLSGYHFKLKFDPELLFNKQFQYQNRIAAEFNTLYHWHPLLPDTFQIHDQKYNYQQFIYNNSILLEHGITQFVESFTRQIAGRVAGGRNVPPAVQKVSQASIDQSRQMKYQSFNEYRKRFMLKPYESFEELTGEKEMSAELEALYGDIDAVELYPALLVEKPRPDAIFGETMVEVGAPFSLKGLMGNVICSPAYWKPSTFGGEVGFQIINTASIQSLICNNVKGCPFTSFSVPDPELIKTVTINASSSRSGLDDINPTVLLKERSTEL

[4] = molecular target: T3, mouse COX-2 (Mus musculus, UniProt Q05769); test: Inhibition of purified COX-2; assay type: biochemical
T3 sequence (Q05769 18-604): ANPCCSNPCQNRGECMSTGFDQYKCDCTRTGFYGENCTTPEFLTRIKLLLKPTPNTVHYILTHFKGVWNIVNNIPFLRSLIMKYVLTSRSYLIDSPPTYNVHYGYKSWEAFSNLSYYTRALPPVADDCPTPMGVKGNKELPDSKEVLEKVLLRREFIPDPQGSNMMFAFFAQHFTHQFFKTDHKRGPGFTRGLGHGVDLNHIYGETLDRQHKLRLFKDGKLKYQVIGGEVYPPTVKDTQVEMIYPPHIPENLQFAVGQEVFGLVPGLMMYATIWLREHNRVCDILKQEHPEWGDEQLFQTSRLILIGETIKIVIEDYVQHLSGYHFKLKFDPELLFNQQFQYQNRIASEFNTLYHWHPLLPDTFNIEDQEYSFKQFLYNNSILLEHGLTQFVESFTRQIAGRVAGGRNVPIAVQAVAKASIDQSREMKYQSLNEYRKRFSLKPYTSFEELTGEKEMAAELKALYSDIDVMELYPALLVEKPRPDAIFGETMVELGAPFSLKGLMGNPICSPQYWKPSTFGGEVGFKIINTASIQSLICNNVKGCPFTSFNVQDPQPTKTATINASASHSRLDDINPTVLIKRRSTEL

[5] = In vivo plasma half-life of FDF in mice; settings: male, CD-1, mouse, ip, 10 mg/kg
[6] = In vivo biodistribution and defluorination of unlabeled FDF in C57BL/6 mice; design: species or system mouse; settings: 10 mg/kg i.p., 60 min
Procedure, shortened: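 Male C57BL/6 mice (30 g, three per group) received unlabeled test compound at 10 mg/kg i.p. "at 10 min intervals." At 60 min, brain, lungs, heart, kidney, liver and muscle were taken, rinsed in cold PBS and frozen at −80 °C. Tissues were homogenized in acetonitrile, extracts dried and reconstituted in methanol/water. Quantitation was by C18 LC–MS/MS, SRM m/z 279 → 236, against a 1:1 methanol/water standard curve.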

[7] = Plasma protein binding, human plasma; assay type: in vitro ADME
Procedure, shortened: (§1)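 Equilibrium dialysis in a high-throughput micro-equilibrium device, with test compound incubated in mouse, dog or human plasma at 37 °C. Samples were taken at 0 and 4.5 h and quantified by fast-gradient LC–MS/MS. Unbound fraction was calculated as buffer-side concentration divided by protein-side concentration. Recovery was the summed buffer and protein chamber concentrations relative to the 0 h concentration.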

[8] = Plasma protein binding, free fraction across species; assay type: in vitro ADME; settings: mouse, dog, human
Procedure, shortened: as §1

[9] = Plasma protein binding, dog plasma; assay type: in vitro ADME
Procedure, shortened: as §1

[10] = Plasma protein binding, mouse plasma; assay type: in vitro ADME
Procedure, shortened: as §1

Sequence of COX-1 in OVCAR3 cells (P23219 24-599): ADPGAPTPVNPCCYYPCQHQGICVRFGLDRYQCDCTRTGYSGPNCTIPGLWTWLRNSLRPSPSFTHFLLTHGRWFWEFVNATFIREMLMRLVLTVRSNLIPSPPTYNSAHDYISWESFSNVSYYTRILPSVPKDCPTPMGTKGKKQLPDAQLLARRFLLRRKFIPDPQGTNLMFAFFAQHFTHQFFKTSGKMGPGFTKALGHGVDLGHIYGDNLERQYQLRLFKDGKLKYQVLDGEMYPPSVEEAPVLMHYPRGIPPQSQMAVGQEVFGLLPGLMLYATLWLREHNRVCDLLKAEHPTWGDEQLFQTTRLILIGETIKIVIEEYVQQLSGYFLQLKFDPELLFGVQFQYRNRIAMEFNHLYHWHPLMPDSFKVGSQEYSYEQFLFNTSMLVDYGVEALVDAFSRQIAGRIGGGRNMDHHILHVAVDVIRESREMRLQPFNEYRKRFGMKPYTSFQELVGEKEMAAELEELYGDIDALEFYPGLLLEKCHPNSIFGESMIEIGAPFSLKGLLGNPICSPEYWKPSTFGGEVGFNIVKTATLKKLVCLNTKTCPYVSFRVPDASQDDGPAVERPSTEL

SMILES	IC50 [1]	IC50 [2]	IC50 [3]	other results
CC1(C)OC(=O)C(c2ccccc2)=C1c1ccccc1 [Compound 1, 5,5-Dimethyl-3,4-diphenylfuran-2(5H)-one]	360 nM	120 nM	> 5000 nM	Inhibition of purified COX-2 (in words) ([4]; at concentrations up to 25 μM): no inhibition
CC1(C)OC(=O)C(c2ccc(F)cc2)=C1c1ccccc1 [Compound 3, 3-(4-Fluorophenyl)-5,5-dimethyl-4-phenylfuran-2(5H)-one]	640 nM	280 nM	> 5000 nM	–
Cc1ccc(C2=C(c3ccccc3)C(=O)OC2(C)C)cc1 [Compound 2, 5,5-Dimethyl-3-phenyl-4-(p-tolyl)furan-2(5H)-one]	50 nM	490 nM	> 5000 nM	–
Cc1ccc(C2=C(c3ccc(F)cc3)C(=O)OC2(C)C)cc1 [Compound 4, 3-(4-Fluorophenyl)-5,5-dimethyl-4-(p-tolyl)furan-2(5H)-one]	140 nM	220 nM	> 5000 nM	half-life [5]: 1.2 h; Defluorinated metabolite in other organs [6]: below the quantification limit; Uptake in the kidney (average) [6]: 8.87 nmol/g tissue; Uptake in the liver (overall average) [6]: 0.61 nmol/g tissue; fraction unbound at 4.5 h [7]: ~0.01; fraction unbound at 4.5 h [8]: 0.0099 to 0.025; fraction unbound at 4.5 h [9]: ~0.01; fraction unbound at 4.5 h [10]: 0.025
Cc1ccc(C2=C(c3cccc(F)c3)C(=O)OC2(C)C)cc1 [Compound 5, 3-(3-Fluorophenyl)-5,5-dimethyl-4-(p-tolyl)furan-2(5H)-one]	50 nM	130 nM	> 5000 nM	–

The next lines start with results.

IC50 [1]	IC50 [2]	IC50 [3]	SMILES	other results
40 nM	800 nM	> 5000 nM	Cc1ccc(C2=C(c3ccc(I)cc3)C(=O)OC2(C)C)cc1 [Compound 6, 3-(4-Iodophenyl)-5,5-dimethyl-4-(p-tolyl)furan-2(5H)-one]	–
> 25000 nM	> 5000 nM	> 5000 nM	COc1ccc([I+]c2ccc(C3=C(c4ccc(C)cc4)C(C)(C)OC3=O)cc2)cc1.Cc1ccc(S(=O)(=O)[O-])cc1 [Compound 7, (4-(5,5-Dimethyl-2-oxo-4-(p-tolyl)-2,5-dihydrofuran-3-yl)phenyl)(4-methoxyphenyl)iodonium Tosylate]	Inhibition of purified COX-1 (in words) [1]: failed to inhibit; Inhibition of purified COX-2 (in words) [4]: failed to inhibit; Inhibition of COX-1 in intact OVCAR3 cells (in words) [2]: inactive; Inhibition of COX-2 in 1483 HNSCC cells (in words) [3]: inactive
